Results: ChEMBL document CHEMBL3826888, “New naphthalene derivatives and isoquinoline alkaloids from Ancistrocladus cochinchinensis with their anti-proliferative activity on human cancer cells” (Bioorg Med Chem Lett, 2016)
Converted amounts (≈) assume the structure as drawn.

What was measured:
Plasmodium falciparum [1] = assay: Antiparasitic activity against Plasmodium falciparum K1; assay type: functional, organism-based
[2] = Antiproliferative activity against human HL60 cells assessed as cell death at 20 ug/ml after 3 days by sulforhodamine B assay relative to control; assay type: functional, HL-60
How it was run: (§1)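 Human cancer cell lines HL-60 (promyelocytic leukemia), LU-1 (lung carcinoma) and SK-MEL-2 (melanoma) were screened by sulforhodamine B assay, with each sample at a single concentration of 20 µg/mL. The read-out was percentage cell death; samples giving over 50% death went on to dose-response testing. Ellipticine was the positive control throughout.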

Lu1 [3] = assay: Antiproliferative activity against human Lu1 cells assessed as cell death at 20 ug/ml after 3 days by sulforhodamine B assay relative to control; assay type: functional; how it was run: as §1
SK-MEL-2 [4] = assay: Antiproliferative activity against human SK-MEL-2 cells assessed as cell death at 20 ug/ml after 3 days by sulforhodamine B assay relative to control; assay type: functional; how it was run: as §1
[5] = Antiproliferative activity against human HL60 cells after 3 days by sulforhodamine B assay relative to control; assay type: functional, cell-based; settings: HL-60, 72 h
How it was run: (§2)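 SRB cell-proliferation assay on human cancer cell lines. Each sample was first screened at a single concentration of 20 µg/mL. Samples causing over 50% cell death then went to a dose-dependent study to derive IC50 in µg/mL. Ellipticine served as positive control throughout.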

Lu1 [6] = assay: Antiproliferative activity against human Lu1 cells after 3 days by sulforhodamine B assay relative to control; assay type: functional, cell-based; settings: Lu1, 72 h; how it was run: as §2
SK-MEL-2 [7] = assay: Antiproliferative activity against human SK-MEL-2 cells after 3 days by sulforhodamine B assay relative to control; assay type: functional, cell-based; settings: SK-MEL-2, 72 h; how it was run: as §2
Plasmodium falciparum [8] = assay: Antiparasitic activity against Plasmodium falciparum NF54 after 48 hrs by [3H]-hypoxanthine incorporation assay; assay type: functional, organism-based
[9] = test system: Trypanosoma brucei brucei; assay: Antitrypanosomal activity against Trypanosoma brucei brucei TC221; assay type: functional, organism-based

SMILES | Activity [2] [%] | Activity (Lu1 [3]) [%] | Activity (SK-MEL-2 [4]) [%] | further results
COc1cc(O)c(-c2c(C)cc(O)c3c(OC)cccc23)c2c1[C@@H](C)N(C)[C@@H](C)C2 |  |  |  | IC50 (Plasmodium falciparum [1]; Plasmodium falciparum, K1): 80 nM
COc1cc(O)c(-c2c(C)cc(OC)c3c(OC)cccc23)c2c1[C@@H](C)N[C@@H](C)C2 | >50 | >50 | >50 | IC50 [5]: 5 µg/mL (≈ 12.3 µM); IC50 (Lu1 [6]): 6.5 µg/mL (≈ 16 µM); IC50 (SK-MEL-2 [7]): 6.8 µg/mL (≈ 16.7 µM)
COc1cc(O)ccc1O[C@@H]1O[C@H](COC(=O)c2cc(OC)c(O)c(OC)c2)[C@@H](O)[C@H](O)[C@H]1O | <50 | <50 | <50 | 
COc1cc(O)c2c(c1-c1c(C)cc(OC)c3c(OC)cccc13)C[C@H](C)N[C@H]2C (stereo in doubt; form 2) |  |  |  | IC50 (Plasmodium falciparum [1]): 30 nM
COc1cc([C@H]2OC[C@H]3[C@@H]2CO[C@H]3c2cc(OC)c(O[C@@H]3O[C@H](CO)[C@@H](O)[C@H](O)[C@H]3O)c(OC)c2)cc(OC)c1O | <50 | <50 | <50 | 
Cc1cc(O[C@@H]2O[C@H](CO[C@@H]3OC[C@](O)(CO)[C@H]3O)[C@@H](O)[C@H](O)[C@H]2O)c2c(O)cccc2c1 | <50 | <50 | <50 | 
COc1cccc2c(-c3ccc4c(c3O)[C@@H](C)N[C@H](C)C4)c(C)c(-c3c(C)c(-c4ccc5c(c4O)[C@@H](C)N[C@H](C)C5)c4cccc(OC)c4c3O)c(O)c12 |  |  |  | IC50 (Plasmodium falciparum [8]): 1.4 nM
COc1cc(C)cc2ccc(-c3ccc4c(c3O)[C@@H](C)N[C@H](C)C4)c(O)c12 |  |  |  | EC50 [9]: 2600 nM
Cc1cc(O)c2c(c1)[C@H](O[C@@H]1O[C@H](CO[C@@H]3O[C@H](CO)[C@@H](O)[C@H](O)[C@H]3O)[C@@H](O)[C@H](O)[C@H]1O)CCC2=O | <50 | <50 | <50 | 
COc1cc(C)c(-c2ccc(O)c3c2C[C@@H](C)N[C@@H]3C)c2cccc(O)c12 [DIONCOPHYLLINE C] |  |  |  | EC50 [9]: 4200 nM
COc1cc(O)c2c(c1-c1c(C)cc(OC)c3c(OC)cccc13)C[C@H](C)N[C@H]2C (stereo in doubt; form 1) |  |  |  | IC50 (Plasmodium falciparum [1]): 70 nM
COc1cc(O)cc2cc(CO)nc(C)c12 | <50 | <50 | <50 | 
COc1cccc2c(-c3ccc4c(c3O)[C@@H](C)N[C@H](C)C4)c(C)cc(OC)c12 [DIONCOPHYLLINE A] |  |  |  | EC50 [9]: 3400 nM
COc1cc(O[C@@H]2O[C@H](CO)[C@@H](O)[C@H](O)[C@H]2O)cc2cc(CO)nc(C)c12 | <50 | <50 | <50 | 
